A short description of data set [1]: Binding affinity to PBR in rhesus monkey mitochondrial tissue. Further details: species or system Macaca mulatta. The method, boiled down:
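Mitochondrial fractions (rat, rhesus monkey or human) were incubated with [³H]PK 11195 (0.38 nM final) and eight test-ligand concentrations for 2 h at 4 °C. Samples were filtered on PEI-presoaked GF/B filters, washed with ice-cold buffer and counted. Nonspecific binding was taken at the top inhibitor level (0.1–0.3 µM). Triplicate curves were run in two independent experiments. IC₅₀ was converted to K_i by Cheng–Prusoff, using K_D from homologous PK 11195 displacement.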

Data set [2] has as its target Translocator protein (Homo sapiens, UniProt P30536). Put plainly: Binding affinity to PBR in human mitochondrial tissue.
The target of data set [3] is Translocator protein (Rattus norvegicus, UniProt P16257). Put plainly: Binding affinity to PBR in Sprague-Dawley rat mitochondrial tissue.
Another data set has as its system Rattus norvegicus. Put plainly: Biodistribution in rat urine at 2.34 mCi, iv after 30 mins. The format is ADME, organism-based. The note with it: in vivo, 0.5 h.
Data set [4] deals with Plasma. The data set is described as follows: Drug level in rhesus monkey plasma assessed as cell distribution. It is filed as ADME, cell-free, Macaca mulatta.
Data set [5] can be described thus: Stability in monkey whole blood >30 mins. It is filed as ADME, tissue-based, Macaca mulatta. Particulars: rhesus monkey, read-out: Stability. The method, boiled down: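 The radioligand was incubated with monkey blood for >30 min. Radioactivity extracted from the plasma was analysed by radio-HPLC to give the percentage of unchanged radioligand, reported as mean ± SD.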

For data set [6], the system named is Plasma. The data set is described as follows: Biodistribution in rat plasma at 0.472 mCi, iv after 30 mins. It is filed as ADME, organism-based. The note with it: in vivo, 0.5 h. The method, boiled down:
(§1)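 Rats received the ¹¹C-radioligand iv with varying carrier mass (µg/kg) and were sampled 30 min later. Plasma and brain homogenate were extracted into acetonitrile and analysed by reverse-phase radio-HPLC (C18; MeOH/H₂O/Et₃N, 1.5 mL/min), reporting % radioactivity as unchanged radioligand. Extraction recovery was recorded. Replicate HPLC analyses were run on one sample per rat.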

Data set [7] can be described thus: Stability in sodium phosphate buffer at pH 7.4 after 2.5 hrs. The format is physicochemical. Particulars: read-out: Stability. The method, boiled down: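 Radioligand stored in 0.15 M sodium phosphate buffer, pH 7.4, for 2.5 h; radiochemical stability measured by radio-HPLC as percent of radioactivity remaining as unchanged radioligand; n = 4.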
A further data set relates to Brain. The data set is described as follows: Biodistribution in rat brain at 0.472 mCi, iv after 30 mins. It is filed as ADME, organism-based. The note with it: in vivo, 0.5 h.
Data set [8] in a line: Biodistribution in rhesus monkey plasma free fraction of blood. The format is ADME, organism-based, Macaca mulatta.
The target of data set [9] is GABA A receptor alpha-2/beta-2/gamma-2 (Homo sapiens, UniProt P18507+P47869+P47870). The data set is described as follows: Binding affinity to GABA alpha-2-beta-2-gamma-2 receptor. It is filed as protein-complex assay. The method, boiled down: (§2)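 K_i values at central benzodiazepine (GABA_A) receptor subtypes were determined in radioligand binding assays within the NIMH PDSP screen.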

Data set [10] addresses GABA A receptor alpha-5/beta-3/gamma-2 (Rattus norvegicus, UniProt P18508+P19969+P63079). Put plainly: Binding affinity to GABA alpha-5-beta-2-gamma-2 receptor. The format is protein-complex assay, Homo sapiens. An outline of the steps:
as §2

The test system of data set [11] is Plasma. Put plainly: Biodistribution in rat plasma at 2.34 mCi, iv after 30 mins. It is filed as ADME, organism-based. The note with it: in vivo, 0.5 h. The method, boiled down: as §1
A short description of data set [12]: Lipophilicity, log D of the compound. It is filed as physicochemical. Particulars: octanol/water. An outline of the steps: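 The ¹¹C-ligand (~300 µCi) in saline with 5% ethanol was mixed with sodium phosphate buffer (0.15 M, pH 7.4). Six 1 mL aliquots were each vortexed 1 min with buffer-pre-equilibrated n-octanol, centrifuged 1 min, and 200 µL of each phase was γ-counted. Aqueous counts were corrected by radio-HPLC for the unchanged fraction. LogD = log(cpm octanol/corrected cpm aqueous); mean ± SD of six determinations.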

The target of data set [13] is GABA A receptor alpha-1/beta-1/gamma-2 (Homo sapiens, UniProt P14867+P18505+P18507). Put plainly: Binding affinity to GABA alpha-1-beta-1-gamma-2 receptor. The format is protein-complex assay. The method, boiled down:
as §2

A short description of data set [14]: Stability in Sprague-Dawley rat brain after 2 hrs. The format is ADME, tissue-based. Particulars: read-out: Stability. The method, boiled down:
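The radioligand was incubated with rat brain homogenate in saline for 2 h at 37 °C. The percentage of unchanged radioligand was then determined by radio-HPLC.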

Data set [15] has as its target GABA A receptor alpha-6/beta-2/gamma-2 (Homo sapiens, UniProt P18507+P47870+Q16445). The data set is described as follows: Binding affinity to GABA alpha-6-beta-2-gamma-2 receptor. It is filed as protein-complex assay. The method, boiled down:
as §2

Data set [16] addresses Kappa-type opioid receptor (Homo sapiens, UniProt P41145). The data set is described as follows: Binding affinity to kappa opioid receptor.
Data set [17] concerns Plasma. Put plainly: Drug level in rhesus monkey plasma. It is filed as ADME, cell-free, Macaca mulatta.

This note sets out measurements from ChEMBL document CHEMBL1140697, “Synthesis and evaluation in monkey of two sensitive 11C-labeled aryloxyanilide ligands for imaging brain peripheral benzodiazepine receptors in vivo” (J Med Chem, 2008).

Molecules are shown by their SMILES. pKi: −log10 of the molar value.

Sequence of Translocator protein (Rattus norvegicus, UniProt P16257) (P16257 whole entry, looked up): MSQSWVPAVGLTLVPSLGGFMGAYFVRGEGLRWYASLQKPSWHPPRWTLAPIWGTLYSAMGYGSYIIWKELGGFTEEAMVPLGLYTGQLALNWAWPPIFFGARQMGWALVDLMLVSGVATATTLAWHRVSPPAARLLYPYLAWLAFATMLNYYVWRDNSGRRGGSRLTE
Sequence of Translocator protein (Homo sapiens, UniProt P30536) (P30536 whole entry): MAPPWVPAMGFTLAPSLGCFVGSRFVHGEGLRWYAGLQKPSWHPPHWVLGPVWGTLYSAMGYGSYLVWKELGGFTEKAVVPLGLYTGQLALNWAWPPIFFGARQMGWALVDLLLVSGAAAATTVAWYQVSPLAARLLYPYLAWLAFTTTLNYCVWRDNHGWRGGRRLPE
Sequence of GABA A receptor alpha-6/beta-2/gamma-2 (P47870 whole entry): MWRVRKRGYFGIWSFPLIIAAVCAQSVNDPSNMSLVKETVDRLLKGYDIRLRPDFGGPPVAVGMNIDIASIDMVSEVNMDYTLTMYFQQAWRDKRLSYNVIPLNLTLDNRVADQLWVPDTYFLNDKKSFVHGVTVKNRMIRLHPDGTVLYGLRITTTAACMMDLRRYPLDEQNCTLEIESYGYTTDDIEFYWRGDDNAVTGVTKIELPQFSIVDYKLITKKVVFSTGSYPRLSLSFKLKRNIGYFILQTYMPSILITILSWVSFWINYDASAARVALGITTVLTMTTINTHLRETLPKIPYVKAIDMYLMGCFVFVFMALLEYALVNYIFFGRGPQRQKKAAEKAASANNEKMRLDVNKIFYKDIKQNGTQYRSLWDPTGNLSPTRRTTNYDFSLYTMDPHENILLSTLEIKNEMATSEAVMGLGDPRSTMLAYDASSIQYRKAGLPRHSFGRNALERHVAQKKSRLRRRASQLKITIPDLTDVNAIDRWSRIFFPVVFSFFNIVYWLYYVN
Sequence of GABA A receptor alpha-6/beta-2/gamma-2 (P18507 whole entry): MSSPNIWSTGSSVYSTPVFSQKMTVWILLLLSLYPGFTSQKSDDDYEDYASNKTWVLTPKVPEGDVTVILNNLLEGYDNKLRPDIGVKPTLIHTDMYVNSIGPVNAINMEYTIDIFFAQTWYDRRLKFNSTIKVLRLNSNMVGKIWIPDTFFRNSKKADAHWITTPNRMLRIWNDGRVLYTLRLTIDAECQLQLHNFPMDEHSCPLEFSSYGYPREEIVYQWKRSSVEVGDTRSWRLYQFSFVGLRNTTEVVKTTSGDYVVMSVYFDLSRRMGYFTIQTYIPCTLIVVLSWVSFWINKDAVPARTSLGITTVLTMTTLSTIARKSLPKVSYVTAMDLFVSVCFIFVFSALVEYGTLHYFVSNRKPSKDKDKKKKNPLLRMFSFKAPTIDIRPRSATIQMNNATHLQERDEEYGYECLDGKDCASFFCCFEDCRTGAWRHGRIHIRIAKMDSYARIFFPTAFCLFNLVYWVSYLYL
Sequence of GABA A receptor alpha-6/beta-2/gamma-2 (Q16445 whole entry): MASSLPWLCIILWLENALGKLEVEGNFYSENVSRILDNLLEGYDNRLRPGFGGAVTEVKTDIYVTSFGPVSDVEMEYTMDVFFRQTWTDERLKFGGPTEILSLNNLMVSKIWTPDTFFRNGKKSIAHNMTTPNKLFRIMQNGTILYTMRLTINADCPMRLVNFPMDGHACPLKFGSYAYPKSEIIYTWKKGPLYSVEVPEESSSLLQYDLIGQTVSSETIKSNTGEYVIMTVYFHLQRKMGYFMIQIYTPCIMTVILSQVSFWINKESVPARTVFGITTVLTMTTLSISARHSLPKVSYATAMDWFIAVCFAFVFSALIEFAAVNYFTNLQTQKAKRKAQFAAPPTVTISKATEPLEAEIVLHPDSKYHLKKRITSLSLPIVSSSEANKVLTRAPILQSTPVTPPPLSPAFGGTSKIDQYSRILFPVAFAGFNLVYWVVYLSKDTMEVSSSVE
Sequence of GABA A receptor alpha-2/beta-2/gamma-2 (P47870 whole entry): as the sequence (P47870 whole entry) above
Sequence of GABA A receptor alpha-2/beta-2/gamma-2 (P18507 whole entry): as the sequence (P18507 whole entry) above
Sequence of GABA A receptor alpha-2/beta-2/gamma-2 (P47869 whole entry): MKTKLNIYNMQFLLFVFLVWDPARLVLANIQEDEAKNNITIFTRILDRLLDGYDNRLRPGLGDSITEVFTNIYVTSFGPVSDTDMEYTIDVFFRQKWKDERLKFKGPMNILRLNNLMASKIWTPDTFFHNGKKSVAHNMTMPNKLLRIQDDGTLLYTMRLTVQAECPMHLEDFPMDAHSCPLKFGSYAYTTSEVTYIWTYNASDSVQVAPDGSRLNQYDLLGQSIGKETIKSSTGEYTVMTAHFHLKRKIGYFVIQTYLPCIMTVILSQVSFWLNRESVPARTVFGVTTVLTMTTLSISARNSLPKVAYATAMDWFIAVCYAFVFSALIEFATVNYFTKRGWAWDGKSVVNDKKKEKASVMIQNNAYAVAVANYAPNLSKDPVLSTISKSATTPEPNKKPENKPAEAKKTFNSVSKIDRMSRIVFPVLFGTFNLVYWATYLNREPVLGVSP
Sequence of Kappa-type opioid receptor (P41145 whole entry): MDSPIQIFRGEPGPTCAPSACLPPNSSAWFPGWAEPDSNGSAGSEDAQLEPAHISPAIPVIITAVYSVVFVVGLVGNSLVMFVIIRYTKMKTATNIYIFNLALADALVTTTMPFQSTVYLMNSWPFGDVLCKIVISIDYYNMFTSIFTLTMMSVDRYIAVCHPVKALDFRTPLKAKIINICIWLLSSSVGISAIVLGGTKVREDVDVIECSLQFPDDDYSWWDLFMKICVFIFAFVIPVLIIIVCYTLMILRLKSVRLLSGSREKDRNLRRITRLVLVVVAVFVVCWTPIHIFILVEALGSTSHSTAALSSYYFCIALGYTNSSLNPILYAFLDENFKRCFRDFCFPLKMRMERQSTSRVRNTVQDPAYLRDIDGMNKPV
Sequence of GABA A receptor alpha-1/beta-1/gamma-2 (P14867 whole entry): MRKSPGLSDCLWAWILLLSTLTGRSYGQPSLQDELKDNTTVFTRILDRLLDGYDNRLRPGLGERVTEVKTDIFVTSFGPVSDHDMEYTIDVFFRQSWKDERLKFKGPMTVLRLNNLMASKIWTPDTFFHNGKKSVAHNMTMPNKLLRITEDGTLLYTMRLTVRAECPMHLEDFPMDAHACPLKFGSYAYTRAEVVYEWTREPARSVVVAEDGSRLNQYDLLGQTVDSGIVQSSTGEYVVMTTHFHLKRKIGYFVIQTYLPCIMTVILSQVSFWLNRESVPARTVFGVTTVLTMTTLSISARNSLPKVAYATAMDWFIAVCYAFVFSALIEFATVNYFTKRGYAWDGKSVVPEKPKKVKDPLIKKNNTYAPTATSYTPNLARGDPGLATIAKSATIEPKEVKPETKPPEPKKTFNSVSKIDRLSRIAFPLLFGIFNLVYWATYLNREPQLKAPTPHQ
Sequence of GABA A receptor alpha-1/beta-1/gamma-2 (P18507 whole entry): as the sequence (P18507 whole entry) above
Sequence of GABA A receptor alpha-1/beta-1/gamma-2 (P18505 whole entry): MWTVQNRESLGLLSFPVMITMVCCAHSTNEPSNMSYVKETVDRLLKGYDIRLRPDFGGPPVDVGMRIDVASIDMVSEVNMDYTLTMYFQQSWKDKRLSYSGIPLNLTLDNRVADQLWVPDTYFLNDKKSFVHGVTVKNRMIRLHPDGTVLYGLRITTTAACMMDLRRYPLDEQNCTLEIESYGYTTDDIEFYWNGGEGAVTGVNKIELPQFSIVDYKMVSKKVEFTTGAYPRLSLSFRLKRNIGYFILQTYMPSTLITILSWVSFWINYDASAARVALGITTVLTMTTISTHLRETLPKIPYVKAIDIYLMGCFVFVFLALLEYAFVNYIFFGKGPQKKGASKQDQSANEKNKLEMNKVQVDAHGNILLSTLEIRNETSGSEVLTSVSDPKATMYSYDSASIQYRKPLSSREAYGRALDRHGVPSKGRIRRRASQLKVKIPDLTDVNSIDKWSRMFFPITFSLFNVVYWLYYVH

Usually pKi stands for the Ki on a negative log10 scale, so that one unit is a factor of ten. With `COc1ccc(O[11CH3])c(CN(C(C)=O)c2cc(F)ccc2Oc2ccccc2)c1`, the values for the negative logarithm of the Ki (pKi) (in data set [1]; on Translocator protein [2]; on Translocator protein [3]) were 9.64, 9.62 and 10.14, respectively.

A word on the fraction unbound: it is free concentration divided by total concentration. The logD is lipophilicity at a set pH, counting ionised and neutral species. Consider `CC(=O)N(Cc1ccccc1O[11CH3])c1cnccc1Oc1ccccc1`, for which the Drug uptake with Rattus norvegicus is on record as 0.39%; with Plasma [4] it was 66.8%; in the data set with Plasma [6], 4.2%; in the data set on Brain, 97.6%; in the data set on Plasma [11], 2.4%; in the data set on Plasma [17], 33.2%. Moreover, the negative logarithm of the Ki (pKi) in data set [1] is 9.03; in [9], below 5.00; in [10], below 5.00; in data set [13] it was below 5.00; in data set [15], below 5.00; on Translocator protein [2], 8.61. Further, the pKi in data set [16] was 5.66; at Translocator protein [3], 9.17. Further, in data set [5], the remaining at 0.5 h amounted to 95.8%. For the same compound, the remaining at 2.5 h in data set [7] came out at 99%. In [8], the fraction unbound came to 0.056. Moreover, in data set [12], the logD was determined as 3.01. Further, in data set [14], the remaining at 2 h was 99.8%.
